Like-named read-outs stand apart in the source and are kept apart here.
How the values were obtained:
VopS [1] = target: T1, VopS (Vibrio parahaemolyticus serotype O3:K6, UniProt Q87P32); test: biochemical
VopS [2] = conditions: read-out: KM of VopS for ATP; cited from earlier work
VopS [3] = target: T1, VopS; test: biochemical; type: biochemical; conditions: for Labeling of Cdc42 in gel (in words): 10 µM inhibitor; for inhibition at 10 µM: read-out: Gel based % inhibition VopS; for Gel based % inhibition VopS: 10 µM compound, relative to DMSO control
VopS [4] = test: biochemical; type: biochemical, Vibrio parahaemolyticus; conditions: VopS over HYPE, from gel based % inhibition at 10 µM
PAD4 = PAD4 (Homo sapiens, UniProt Q9UM07); test: PAD4 FP-ABPP HTS counterscreen with fluorescein-conjugated F-amidine; type: biochemical
Chain of PAD4 (Q9UM07 whole entry, species assumed): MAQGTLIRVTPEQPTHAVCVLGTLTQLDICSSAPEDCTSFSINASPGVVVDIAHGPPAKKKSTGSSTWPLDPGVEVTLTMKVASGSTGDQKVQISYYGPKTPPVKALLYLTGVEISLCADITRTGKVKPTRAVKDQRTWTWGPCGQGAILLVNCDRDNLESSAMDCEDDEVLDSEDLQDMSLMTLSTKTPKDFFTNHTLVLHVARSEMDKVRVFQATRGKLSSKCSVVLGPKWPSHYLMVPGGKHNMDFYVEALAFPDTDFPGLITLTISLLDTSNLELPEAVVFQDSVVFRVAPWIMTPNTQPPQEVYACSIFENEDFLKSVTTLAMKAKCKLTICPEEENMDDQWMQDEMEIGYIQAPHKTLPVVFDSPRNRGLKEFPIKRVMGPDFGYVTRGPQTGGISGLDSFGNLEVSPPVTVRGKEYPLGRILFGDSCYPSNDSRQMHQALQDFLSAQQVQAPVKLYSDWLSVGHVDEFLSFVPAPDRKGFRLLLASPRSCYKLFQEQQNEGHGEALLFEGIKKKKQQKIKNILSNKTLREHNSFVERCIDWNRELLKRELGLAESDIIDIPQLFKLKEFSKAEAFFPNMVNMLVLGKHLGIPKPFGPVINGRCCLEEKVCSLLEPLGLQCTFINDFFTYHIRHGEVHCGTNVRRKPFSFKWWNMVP
Summary of the method: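 Fluorescence polarization read-out with the fluorescein-tagged probe FFA, which covalently modifies an active-site cysteine of PAD4 and gives a time-dependent rise in FP when incubated with the enzyme. Test compounds were run as concentration-response curves, and inhibition was read as reduced FP. Used as a counterscreen to flag quenchers, aggregators and other non-specific FP decreasers.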

VopS [5] = target: T1, VopS; test: biochemical; conditions: for inhibition at 11 µM: read-out: Primary screen inhibition; for Primary screen inhibition: LOPAC screen at 11 µM, FP read at 3 h, average of three replicates
VopS [6] = target: T1, VopS; type: biochemical
[7] = test system: VopS transfected HeLa cells; test: Cell rounding phenotype induced by VopS overexpression; type: cell-based; conditions: 10 µM
HYPE Fic E234G = test: Gel-based secondary screen, HYPE Fic E234G with histone H3 as substrate; type: biochemical, human; conditions: 10 µM compound, relative to DMSO control
[8] = test system: VopS transfected HeLa cells; test: Cellular protein AMPylation, Western blot; type: cell-based; conditions: Western blotting, 1 and 3 at 10 µM, 4 at 5 µM, 18 h
VopSΔ30 = VopSΔ30 (Vibrio parahaemolyticus serotype O3:K6, UniProt Q87P32); test: Differential hydrogen deuterium exchange; type: binding; conditions: 10 µM VopSΔ30, 100 µM or 30 µM ligand
[9] = read-out: CRC IC50 PAD4, PAD4 targeted FP-ABPP assay

| Structure (SMILES) | IC50 (VopS [1]; IC50(ATP), 3 h, 7 replicates, ATP out competing Fl-ATP) [µM] | IC50 (VopS [1]; IC50, at 1, 2, and 3 h) [µM] | Km (VopS [2]) [µM] | Labeling of Cdc42 in gel (in words) (VopS [3]) | inhibition at 10 µM (VopS [3]) [%] | Fold selective (VopS [4]) [fold] | IC50 (PAD4) [µM] | inhibition at 11 µM (VopS [5]) [%] | Kii (VopS [6]; varied substrate ATP) [µM] | Mechanism of inhibition (VopS [6]; varied substrate ATP) | Kii (VopS [6]; varied substrate Cdc42) [µM] | Mechanism of inhibition (VopS [6]; varied substrate Cdc42) | Reversal of cell rounding phenotype [7] | Gel based % inhibition HYPE (HYPE Fic E234G) [%] | Cellular protein AMPylation [8] | Gel based % inhibition VopS (VopS [3]) [%] | IC50 (PAD4; [9]) [µM] | Primary screen inhibition (VopS [5]) | HDX protection / binding region of VopS (VopSΔ30) | Ki (VopS [6]; competitive with respect to Cdc42) [µM] |
| --- | --- | --- | --- | --- | --- | --- | --- | --- | --- | --- | --- | --- | --- | --- | --- | --- | --- | --- | --- | --- |
| Nc1ncnc2c1ncn2[C@@H]1O[C@H](COP(=O)(O)OP(=O)(O)OP(=O)(O)O)[C@@H](O)[C@H]1O [ATP, adenosine triphosphate] | 7 ± 1 | 6.8 to 7 | ~50 | – | – | – | – | – | – | – | – | – | – | – | – | – | – | – | – | – |
| CC(C)(Sc1ccc(CCN(CCCCC2CCCCC2)C(=O)NC2CCCCC2)cc1)C(=O)O [Compound 1, GW7647] | – | – | – | decrease in labeling | 55 | 6 | > 59 | 61 | 41 ± 5 | Non-competitive | 20 ± 1 | Non-competitive | unable to reverse the cell rounding phenotype | 10 | decreased cellular protein AMPylation | – | – | – | – | – |
| Nc1ncnc2c1ncn2[C@@H]1O[C@H](COP(=O)(O)OP(=O)(O)OP(=O)(O)OP(=O)(O)OC[C@H]2O[C@@H](n3cnc4c(N)ncnc43)[C@H](O)[C@@H]2O)[C@@H](O)[C@H]1O [Compound 2, Ap4A] | – | – | – | – | – | – | – | – | – | – | – | – | – | 41 | – | 3 | > 59 | 47% ± 4 | – | – |
| CC(C)c1ccc2c(c1)c(SC(C)(C)C)c(CC(C)(C)C(=O)O)n2Cc1ccc(Cl)cc1 [Compound 3, MK886] | – | – | – | decrease in labeling | – | 6 | – | – | 50 ± 6 | Non-competitive | 99 ± 16 | Non-competitive | unable to reverse the cell rounding phenotype | 4 | decreased cellular protein AMPylation | 22 | > 59 | 41% ± 3 | increased protection within the N-terminus of VopS (residues 59–75) | – |
| Clc1ccc(C(c2ccc(Cl)cc2)n2cc[n+](CC(OCc3ccc(Cl)cc3Cl)c3ccc(Cl)cc3Cl)c2)cc1 (stereo not drawn) [Compound 4, calmidazolium] | – | – | – | decrease in labeling | 63 | 32 | > 59 | 33 | 26 ± 4 | Non-competitive | 6 ± 1 | Competitive | – | 2 | did not show a significant decrease | – | – | – | binds to the N-terminal region of VopS (in particular residues 59–63) | 6 ± 1 |

Source: article PMC3944102 (ACS chemical biology, 2013)
